Reference: the RNAGym collection of RNA variant scans (doi:10.1126/science.aae0568)
This sample holds only a part of the variants without activity.

B1: tRNA (parent)
chain: GUUCCGUUGGCGUAAUGGUAACGCGUCUCCCUCCUAAGGAGAAGACUGCGGGUUCGAGUCCCGUACGGAACG

Variants of: B1
Assay: yeast fitness relative to wild type (ratio to wild type); higher = fitter; tRNA-Arg(CCU), competitive growth, 37 C, YPD
Method in brief: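 Start and end populations of a pooled competition were compared by 100-nucleotide paired-end sequencing of gene amplicons. The Saccharomyces cerevisiae strains carried tRNA-Arg(CCU) gene variants at the native genomic locus, synthesised with a 3% per-site mutation rate at 69 sites, and competed in YPD at 37°C for 24 hours in six parallel replicates. Darwinian fitness relative to wild type was based on the change in genotype frequencies. Genotypes required ≥ 100 starting reads, and estimates < 0.5 were set to 0.5.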

Row | Variant | yeast fitness
1 | C11G U19C A40G C66G A69U | ≤ 0.5
2 | C11G A15U G58U C66A A70C | ≤ 0.5
3 | C11U A21U C55A | 0.632
4 | C11G U13G | 0.599
5 | C11G U13A | 1.03
6 | C11U C22G A70C | 0.669
7 | C11U A20U C24U C29A U59A G67C A69C | ≤ 0.5
8 | C11U C66U A69G | 0.639
9 | C11U A21G U59A C62G | 0.502
10 | C11U C27G A43U G63A | ≤ 0.5
11 | C11U A37G G51A | 0.568
12 | C11G C46U C49A C55U A69U | 0.536
13 | C11U A15G A65C | 0.713
14 | C11G C27G A42C A45C | ≤ 0.5
15 | C11G C66A A69U | ≤ 0.5
16 | C11G G12C | 0.7
17 | C11G G48A | 0.582
18 | C11G C29U C34U C62A C66U | 0.565
19 | C11G C31G A36U | ≤ 0.5
20 | C11U A14G U16G C24G U26C U47G G50C C66A | ≤ 0.5
21 | C11U A40G U47G | ≤ 0.5
22 | C11U A15C G17C C22U C34G | ≤ 0.5
23 | C11U C31U U64A A70G | ≤ 0.5
24 | C11G G12C A20C C24G A37G G68A A69C | ≤ 0.5

Row | Variant | yeast fitness
25 | C11U G12A C31U | 0.532
26 | C11U A21G A37U G41A | ≤ 0.5
27 | C11U C24U C29G G38A A40C | ≤ 0.5
28 | C11U A36C G68C | ≤ 0.5
29 | C11U A36U A70U | 0.694
30 | C11G C46G | 0.75
31 | C11G C46A | 0.576
32 | C11U C31U A40C | 0.697
33 | C11G U54C | 0.512
34 | C11U A45G G52A | 0.63
35 | C11U A45G G52C | ≤ 0.5
36 | C11G C55G A57C | ≤ 0.5
37 | C11G C30U A37C A70U | ≤ 0.5
38 | C11U A15U G56C | ≤ 0.5
39 | C11G U28C U54C G58A | 0.53
40 | C11A U59A G67C A69C | ≤ 0.5
41 | C11G G23C G39A | 0.525
42 | C11G C24A G48C U54G C55U C66U | ≤ 0.5
43 | C11U A14C C30G A40G C49A G68A | 0.537
44 | C11U A21U G41C | 0.603
45 | C11G C29U A36C A42G C46G | ≤ 0.5
46 | C11U C46U A65U A69U | 0.54
47 | C11G A36U A42G A43C C49U A57U A65C | ≤ 0.5
48 | C11U A14G A57G U59C A69U | ≤ 0.5

Row | Variant | yeast fitness
49 | C11U C27A U54G | ≤ 0.5
50 | C11G A37U C46U G63U | ≤ 0.5
51 | C11G C22G C66A A69U | 0.533
52 | C11G G12A C60U A70G | ≤ 0.5
53 | C11U C24A A42G A57U U64A A69U | 0.505
54 | C11G G23C A36U G44C G68A | 0.717
55 | C11G C33U A36G C55U | ≤ 0.5
56 | C11G C24G C27A U28C C66U | ≤ 0.5
57 | C11U A42G G51U A57U | ≤ 0.5
58 | C11G G12C A20G A43G A45C A69U | ≤ 0.5
59 | C11A U35A C61U C62U C66A | ≤ 0.5
60 | C11G A14U U59G | ≤ 0.5
61 | C11U C30U G52C | ≤ 0.5
62 | C11G U32C | 0.597
63 | C11U A42G C62G A69U | ≤ 0.5
64 | C11G A14G A15U G23C U53A C62U | ≤ 0.5
65 | C11G A14G C24G G67C | ≤ 0.5
66 | C11G A15C C46G U59A | ≤ 0.5
67 | C11U A20G G48A C55G A57U | ≤ 0.5
68 | C11U C55U U59C A65C | ≤ 0.5
69 | C11A U26C C29G C31U G48A | ≤ 0.5
70 | C11U A20C C49G G67A | ≤ 0.5
71 | C11U A42C C49U | 0.734
72 | C11G A14U A43U G48A | ≤ 0.5

Row | Variant | yeast fitness
73 | C11G C31U | 0.632
74 | C11U C31U G39C A40U | 0.544
75 | C11G A20C C49A U54G | ≤ 0.5
76 | C11U A45U C66A | 0.659
77 | C11G C27U U28A | 0.537
78 | C11A U47A A70C | ≤ 0.5
79 | C11U A20U | 0.75
80 | C11U C29G C33U C60U A65U A69U | ≤ 0.5
81 | C11G A15U U16C C24G A40G C62U A70C | ≤ 0.5
82 | C11G A37U | ≤ 0.5
83 | C11G A15U C31A A70C | ≤ 0.5
84 | C11G U16C C27G C61U | 0.545
85 | C11U A20U G39A U64C A65C | ≤ 0.5
86 | C11G A14U C22A C29G C34A | ≤ 0.5
87 | C11G C31U G67C | 0.632
88 | C11G A15C G48C C55G G67C A70U | ≤ 0.5
89 | C11G A37C A45U G68C | ≤ 0.5
90 | C11U C55A C66A | ≤ 0.5
91 | C11G A15C C24G C46A | 0.546
92 | C11U A20U U26C | ≤ 0.5
93 | C11G C27U C33U A65C G67A | ≤ 0.5
94 | C11G U13G A21G G63A | ≤ 0.5
95 | C11G C34U C55G | 0.689
96 | C11G A20U A45C | ≤ 0.5

Row | Variant | yeast fitness
97 | C11U C30U C66A | ≤ 0.5
98 | C11G G12A C22U G44A | ≤ 0.5
99 | C11G U13C G58C A69U | ≤ 0.5
100 | C11U A20C C29G | 0.568
101 | C11U C29U | 0.738
102 | C11U C29G | 0.687
103 | C11G U35A C66U | 0.51
104 | C11U A20G C22A G23C U28G A43G A57G A70U | 0.587
105 | C11U C30A | 0.823
106 | C11U A37G | 0.896
107 | C11G G41C | 0.662
108 | C11U A21C A42G | 0.523
109 | C11G G12A G41C C66A G67C | 0.596
110 | C11G A15U A65C | 0.544
111 | C11U C24G C33A A42G | ≤ 0.5
112 | C11G G50U C62G | ≤ 0.5
113 | C11U A20G G23C C31U C46G A70U | ≤ 0.5
114 | C11G U54C C62U | ≤ 0.5
115 | C11G G18C A21G A40U A70U | 0.509
116 | C11G A14U U19A G25A C34U C60U G68A | 0.517
117 | C11U G17C U32A C46A | ≤ 0.5
118 | C11G C29G C33U C46A C49G | 0.564
119 | C11G A21C G56A | ≤ 0.5
120 | C11U G18A G48A G67C | ≤ 0.5

Row | Variant | yeast fitness
121 | C11G A15G C24G C46G G67A | ≤ 0.5
122 | C11U C31U C61U A69U | ≤ 0.5
123 | C11G C22U C27U U47A G52C | 0.67
124 | C11G A21G A57G | ≤ 0.5
125 | C11U A42G | 0.917
126 | C11U A42C | 0.91
127 | C11G U26A U35A G67C | ≤ 0.5
128 | C11U A15U G38A G56A | ≤ 0.5
129 | C11G A21G C31G | ≤ 0.5
130 | C11G U47A G52A G58C G63C C66G | 0.664
131 | C11G C24A U28G A36G G63A | ≤ 0.5
132 | C11U C22U C66U A70C | ≤ 0.5
133 | C11A U32C C49U | 0.606
134 | C11G A37C A42G C66G G68U | ≤ 0.5
135 | C11U C22A C29G C33U A70C | 0.551
136 | C11U C33U A36G G39A G44A | ≤ 0.5
137 | C11G U32A A37C G39A A43G U54C C62G | ≤ 0.5
138 | C11G A21U U26C U47C G68C | ≤ 0.5
139 | C11G C24U U28C C55G | ≤ 0.5
140 | C11U G39A | 0.947
141 | C11U A45U G58U | 0.562
142 | C11U A14G A65U G68A | 0.617
143 | C11G U16A C29U | ≤ 0.5
144 | C11U G12A G51C C62U | ≤ 0.5

Row | Variant | yeast fitness
145 | C11U C22U C34A A40U | ≤ 0.5
146 | C11U C22U A65U A69U | ≤ 0.5
147 | C11U G23C G41A C62A | ≤ 0.5
148 | C11U A21C A36G | ≤ 0.5
149 | C11U A37G G48A | 0.597
150 | C11G C27G C66U | ≤ 0.5
151 | C11G C60G G67C | 0.667
152 | C11G U35A C62A C66G | ≤ 0.5
153 | C11U C29G A37C A42U A57G G67A | 0.566
154 | C11G A15G U26G C66U | ≤ 0.5
155 | C11U C22G C27U C31G | ≤ 0.5
156 | C11G G17A A37U A70G | ≤ 0.5
157 | C11U A45U C61G A65C | ≤ 0.5
158 | C11G C66A | ≤ 0.5
159 | C11G C66U | 0.615
160 | C11G C49A G67C | ≤ 0.5
161 | C11G G41C C55U G58A | ≤ 0.5
162 | C11U A14U U16C | ≤ 0.5
163 | C11G A57U C66U | ≤ 0.5
164 | C11U C27U C31A A42G C49G G51A G68C | ≤ 0.5
165 | C11G A20G A43U U47A A65U G67C | ≤ 0.5
166 | C11U A15C | 0.595
167 | C11U G18C C31U | ≤ 0.5
